Compound activity (PubChem)
Most compounds without a hit are left out; they make up all but 2.3% or so of the library.
V1aR counter: agonists of human V1a receptor, primary screen, counter-screen for OXTR agonist project, fluorescence, CHO-V1R cells; activation, % at 3 µM; 320,000 tested, 0.25% active; Fluo-8 calcium fluorescence, agonist mode; 0% DMSO, 100% 3 nM vasopressin;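 active means activation above the mean activation of all tested compounds plus 3 SD, per screening run, cut at about 20% in these data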;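 further: signal is peak over basal fluorescence ratio across a 100 second FLIPR read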
TAAR1 ag: human TAAR1 agonists, primary screen, Fluo-8 calcium fluorescence, CHO RD-HGA16 cells; 360,000 tested, 0.99% active; Trace amine-associated receptor 1 (Homo sapiens), Q96RJ0; AID 624467, 2012; activation, % at 3 µM; vehicle wells 0%, saturating PEA agonist 100%;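 active means activation above the mean activation of all test compounds in the run plus 3 SD, cut at about 38% in these data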
Target sequence (Q96RJ0 whole entry, looked up): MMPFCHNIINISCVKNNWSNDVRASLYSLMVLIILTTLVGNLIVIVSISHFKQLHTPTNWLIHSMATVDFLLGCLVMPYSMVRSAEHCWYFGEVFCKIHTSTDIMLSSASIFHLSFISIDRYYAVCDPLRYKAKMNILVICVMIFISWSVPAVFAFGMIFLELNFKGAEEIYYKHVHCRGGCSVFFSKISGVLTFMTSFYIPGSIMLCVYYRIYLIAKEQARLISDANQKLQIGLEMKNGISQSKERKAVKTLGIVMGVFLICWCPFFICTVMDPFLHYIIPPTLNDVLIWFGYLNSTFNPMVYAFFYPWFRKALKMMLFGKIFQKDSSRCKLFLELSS
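test system = CHO RD-HGA16 cells carrying human TAAR1 plus Gα16 | schedule = 17-24 h seeding, 75 min 37 °C dye, 30 min RT | compound dosing = 3 µM single concentration | control set = DMSO and PEA EC100 | replicates = n 1 | signal = Fluo-8 fluorescence, 5 s baseline then 140 s kinetic read | measure = percent activation vs PEA EC100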
TAAR1 antag: human TAAR1 antagonists, primary screen, Fluo-8 calcium fluorescence, CHO RD-HGA16 cells; inhibition, % at 3 µM; Trace amine-associated receptor 1 (Homo sapiens), Q96RJ0; 360,000 tested, 1.5% active; AID 624466, 2012; antagonist;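 active means inhibition above a per-plate cutoff, the mean inhibition of test compounds on that plate plus 3 SD, cut at about 49% in these data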
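Test system: RD-HGA16 CHO cells with stable hTAAR1 and Gα16 / Probe or stimulus: EC80 β-phenethylamine stimulus / Times: seeding 17-24 h prior, 75-min 37 °C, 30-min RT dye loading / Detection: Fluo-8 calcium-sensitive fluorescence / Read-out basis: % inhibition scaled between DMSO and EC80 PEA controls / Repeats: singlicate, one well per test compound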
OXTR potentiate: human OXTR potentiators, primary screen, fluorescence, CHO-OTR cells, Fluo-8 calcium; Fluo-8 calcium fluorescence, potentiator mode; 0% = oxytocin EC15, 100% = EC100; 320,000 tested, 0.061% active; activation, % at 3 µM;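 active means activation above that plate's cutoff, the mean activation of tested compounds plus 3 SD, cut at about 6.6% in these data, passing the limit was not always enough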
Target sequence (P30559 whole entry, looked up): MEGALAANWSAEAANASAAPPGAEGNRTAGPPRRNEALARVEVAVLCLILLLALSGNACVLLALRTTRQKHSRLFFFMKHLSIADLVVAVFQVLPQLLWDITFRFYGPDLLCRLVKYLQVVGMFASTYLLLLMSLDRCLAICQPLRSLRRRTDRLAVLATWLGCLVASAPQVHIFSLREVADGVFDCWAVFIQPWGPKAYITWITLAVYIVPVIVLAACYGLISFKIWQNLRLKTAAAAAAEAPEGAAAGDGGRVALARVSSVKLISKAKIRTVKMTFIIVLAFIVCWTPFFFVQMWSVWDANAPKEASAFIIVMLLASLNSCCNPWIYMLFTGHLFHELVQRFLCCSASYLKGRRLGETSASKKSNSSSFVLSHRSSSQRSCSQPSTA
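Replication – single well per compound, singlicate · Assay system – CHO cell line stably expressing human OTR · Timing – 6 min pre-incubation, 100 s read · Measure – normalized max/min fluorescence ratio, % activation · Doses – 3.0 µM, one dose · Detection – Fluo-8 calcium dye fluorescence · Probe or stimulus – oxytocin near EC15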
OXTR agonist: human OXTR agonists, primary screen, fluorescence, CHO-OTR cells, Fluo-8 calcium; Oxytocin receptor (Homo sapiens), P30559; Fluo-8 calcium fluorescence; normalized: DMSO 0%, oxytocin 100%; activation, % at 3 µM; 320,000 tested, 0.32% active;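 active means activation above the mean of all tested compounds plus 3 SD, cutoff set per screening run, cut at about 20% in these data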;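 further: peak over basal fluorescence ratio from a 100 s FLIPR kinetic read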
TAAR1 nonsel count: nonselective antagonists in TAAR1 counter-screen cells, counter-screen for hTAAR1 antagonist project, cell-based, fluorescence, calcium. shares compounds with TAAR1 antag. inhibition, % at 3 µM. counterscreen cell line, antagonist mode. 2,400 tested, 77% active; in the data active means inhibition above about 22%;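 further: CHO-Ga16 host cells stimulated with ATP at an EC80 level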
TAAR1 antag conf: human TAAR1 antagonists, retest of hits, confirmation, cell-based, fluorescence; shares compounds with TAAR1 antag; TAAR1-expressing cells, fluorescence antagonist read-out; inhibition, % at 3 µM; 2,400 tested, 40% active; AID 651785, 2012; in the data active means inhibition above about 49%;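 further: CHO-Ga16 host cells challenged with agonist PEA near its EC80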
Ga16 nonsel ag: calcium activation in Ga16-expressing cells, counter-screen for TAAR1 antagonist project, cell-based, fluorescence; activation, % at 3 µM; 2,400 tested, 18% active; agonist counterscreen; AID 651953, 2012; shares compounds with TAAR1 antag; in the data active means activation above about 12%
TAAR1 ag counter: TAAR1 activation by candidate antagonists – cell-based, fluorescence, counter-screen for TAAR1 antagonist project. shares compounds with TAAR1 antag. hTAAR1 cell line, agonist mode. activation, % at 3 µM. 2,400 tested, 2% active; in the data active means activation above about 37%;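 further: CHO cells stably expressing TAAR1 with calcium dye readout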
Large screens that a line does not name were inactive (follow-up assays come after a bar, where shown).

Cc1ccc(-c2nc3cccnc3s2)cc1NS(=O)(=O)c1ccc2c(c1)OCCO2	TAAR1 antag 59 | TAAR1 nonsel count 30 | TAAR1 antag conf inactive | Ga16 nonsel ag inactive | TAAR1 ag counter inactive
N#Cc1c(-c2cccc(Br)c2)cc(-c2cccnc2)nc1N	TAAR1 antag 56 | TAAR1 nonsel count inactive | TAAR1 antag conf inactive | Ga16 nonsel ag inactive | TAAR1 ag counter inactive
O=C(COC(=O)/C=C/c1ccc(Cl)cc1)NCc1cccs1	none (no result: V1aR counter, OXTR potentiate, OXTR agonist)
CCOC(=O)c1cc(S(=O)(=O)N2CCN(Cc3ccccc3)CC2)cn1C	none
C/C(=N\NC(=O)c1ccccc1OCCOc1ccccc1)c1ccccc1F	TAAR1 antag 60 (no result: V1aR counter, OXTR potentiate, OXTR agonist) | TAAR1 nonsel count inactive | TAAR1 antag conf inactive | Ga16 nonsel ag inactive | TAAR1 ag counter inactive
O=C(O)C(Cc1ccccc1)N1C(=O)/C(=C/c2ccccc2)SC1=S (centres undefined)	none
C[C@@H]1CN([C@H](C)CO)S(=O)(=O)c2ccc(C#Cc3ccccc3F)cc2O[C@H]1CN(C)C(=O)c1ccc2c(c1)OCO2	TAAR1 antag 73 (no result: V1aR counter, OXTR potentiate, OXTR agonist) | TAAR1 nonsel count 34 | TAAR1 antag conf 59 | Ga16 nonsel ag 12 | TAAR1 ag counter inactive
C[C@@H]1COc2cccc(N3CCCCC3)c2S(=O)(=O)N1	none (no result: V1aR counter, OXTR potentiate, OXTR agonist)
CC(C)CCN1CCN=C1Nc1ccccc1	TAAR1 antag 108 | TAAR1 nonsel count inactive | TAAR1 antag conf inactive | Ga16 nonsel ag inactive | TAAR1 ag counter inactive
CCc1cccc(NS(=O)(=O)c2ccc3c(c2)N(C)CCO3)c1	none
CCNC(=O)C1(C)CCN(Cc2cccc(C(F)(F)F)c2)C1 (centres undefined)	none (no result: V1aR counter, OXTR potentiate, OXTR agonist)
O=C(Nc1cccc(S(=O)(=O)C(F)F)c1)c1ccc(Cl)c(S(=O)(=O)N2CCOCC2)c1	TAAR1 antag 74 | TAAR1 nonsel count 50 | TAAR1 antag conf 65 | Ga16 nonsel ag 19 | TAAR1 ag counter inactive
CC(C)(C)NC(=O)COC(=O)c1c2c(nc3ccccc13)CCC2	TAAR1 antag 60 | TAAR1 nonsel count 27 | TAAR1 antag conf inactive | Ga16 nonsel ag inactive | TAAR1 ag counter inactive
CC(C)n1nnnc1C1c2ccccc2C(=O)N1CCc1ccccc1F (centres undefined)	none (no result: V1aR counter, OXTR potentiate, OXTR agonist)
C=CC[C@@H](Cc1ccc(F)cc1)C(=O)OC[C@H]1CCCN1C(=O)[C@@H](CC=C)CC(=O)N[C@@H](CO)Cc1ccccc1	none
O=C(CSc1ccc(Cl)cc1)N1CCN(c2ccc(Cl)cc2[N+](=O)[O-])CC1	TAAR1 antag 67.2 | TAAR1 nonsel count 25.2 | TAAR1 antag conf inactive | Ga16 nonsel ag inactive | TAAR1 ag counter inactive
CCn1c2ccccc2c2cc(NC(=O)c3coc(=O)c(Br)c3)ccc21	TAAR1 antag 105.4 | TAAR1 nonsel count inactive | TAAR1 antag conf inactive | Ga16 nonsel ag inactive | TAAR1 ag counter inactive
Cc1c(C(=O)Nc2ccc3c(c2)OCO3)sc2nc(-c3ccccc3)cn12	TAAR1 antag 85 | TAAR1 nonsel count 44 | TAAR1 antag conf 63 | Ga16 nonsel ag 12 | TAAR1 ag counter inactive
N#CC(C#N)=C1C=CC=CN1/C(=C\c1ccccc1Cl)C(=O)c1ccccc1	TAAR1 antag 56 | TAAR1 nonsel count 49 | TAAR1 antag conf 59 | Ga16 nonsel ag inactive | TAAR1 ag counter inactive
CNC(=O)c1ccccc1NC(=O)c1cccc(S(=O)(=O)N2CCC(C)CC2)c1	none
Cc1c(N=C2N=C(NC(=O)NC(C)(C)C)c3ccccc32)c(=O)n(-c2ccccc2)n1C	none
CCCOc1ccccc1OCC(=O)Nc1ccc(S(=O)(=O)N2CCCC2)cc1	TAAR1 antag 64.7 | TAAR1 nonsel count inactive | TAAR1 antag conf inactive | Ga16 nonsel ag inactive | TAAR1 ag counter inactive
Cc1nc2ccccc2c2oc(C(=O)NCC3COc4ccccc4O3)cc12 (centres undefined)	TAAR1 antag 54 | TAAR1 nonsel count 35 | TAAR1 antag conf inactive | Ga16 nonsel ag inactive | TAAR1 ag counter inactive
O=C(C1=C[C@@H](c2ccc(C(F)(F)F)cc2)C[C@@H](OCc2ccc(CO)cc2)O1)N1CCN(Cc2ccc3c(c2)OCO3)CC1	TAAR1 antag 55 | TAAR1 nonsel count 32 | TAAR1 antag conf inactive | Ga16 nonsel ag inactive | TAAR1 ag counter inactive
CCOC(=O)c1ccc(NC(=O)CSc2nnc(CNC(=O)c3ccco3)o2)cc1	none
C[C@@H]1C=CCCO[C@]12C(=O)N(CC1CC1)c1cccc(Br)c12	none (no result: V1aR counter, OXTR potentiate, OXTR agonist)
COc1ccccc1C(=O)NC(=S)Nc1ccc(N2CCN(C(=O)c3ccco3)CC2)cc1	none
CCOc1ccc(NS(=O)(=O)c2coc(C(N)=O)c2)cc1	none
CCc1ccccc1S(=O)(=O)Cc1ccc(C(=O)N2CCN(c3ccccn3)CC2)o1	TAAR1 antag 51.2 | TAAR1 nonsel count 25.1 | TAAR1 antag conf inactive | Ga16 nonsel ag inactive | TAAR1 ag counter inactive
CCOC(=O)C1=C(COC(=O)C2CC(=O)N(c3ccc(CC)cc3)C2)NC(=O)NC1C (centres undefined)	none
Cc1ccc(S(=O)(=O)N(CC(=O)Nc2ccccc2C(=O)O)c2ccccc2C)cc1	none
Cc1c(C(=O)N(C)c2ccc(Cl)cc2)cnn1-c1ccccc1	none
